# Calls of active or inactive are those of the source. The rule behind the calls is not given here.
# Columns and labels:
# [1] = target: T1, DCN1-like protein 4 (Homo sapiens, UniProt Q92564); test: Binding affinity to N-terminal GST tagged recombinant DCN4 (unknown origin) (102 to 292 residues) expressed in Escherichia coli BL21(DE3) assessed as reduction in DCN1/FAM-labelled N-terminal acetylated UBE2M (1 to 21 residues) protein-protein interaction after 30 mins by HTRF assay
# T1 sequence (Q92564 whole entry): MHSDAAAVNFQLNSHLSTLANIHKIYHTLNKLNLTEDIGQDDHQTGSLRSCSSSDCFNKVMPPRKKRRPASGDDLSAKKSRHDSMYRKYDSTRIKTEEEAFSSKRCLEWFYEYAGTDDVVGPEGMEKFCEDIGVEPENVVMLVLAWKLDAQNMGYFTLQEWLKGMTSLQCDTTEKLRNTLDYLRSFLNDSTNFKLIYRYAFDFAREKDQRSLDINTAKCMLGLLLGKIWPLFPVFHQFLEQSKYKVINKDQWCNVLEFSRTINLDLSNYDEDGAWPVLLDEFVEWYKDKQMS
# Summary of the method: (§1)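 HTRF competition: 5nM GST-tagged DCN (1-5) and 5nM AcUBE2M1-21-biotin peptide, with streptavidin-XL665 and anti-GST cryptate, in 100mM phosphate buffer pH 6.5 with 0.02% Tween-20. Cocktail pre-incubated 30min at room temperature, compound added, then 30min more. Excitation 320nm, emission 615/665nm. Ki from three independent repeats, mean ± SD.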
# [2] = system: A549; test: Induction of apoptosis in human A549 cells assessed as viable cells at 5 uM after 48 hrs by Annexin V-FITC/propidium iodide staining based flow cytometry (reference value: 92.9%); assay type: functional; settings: A549, 48 h, read-out: Activity
# [3] = system: A549; test: Induction of apoptosis in human A549 cells assessed as late apoptotic cells at 10 uM after 48 hrs by Annexin V-FITC/propidium iodide staining based flow cytometry (reference value: 2.61%); assay type: functional
# [4] = system: PC-9; test: Induction of apoptosis in human PC9 cells assessed as late apoptotic cells at 2.5 uM after 48 hrs by Annexin V-FITC/propidium iodide staining based flow cytometry (reference value: 1.57%); assay type: functional
# [5] = system: NCI-H1975; test: Induction of apoptosis in human NCI-NCI-H1975 cells assessed as necrotic cells at 5 uM after 48 hrs by Annexin V-FITC/propidium iodide staining based flow cytometry (reference value: 0.94%); assay type: functional
# [6] = system: PC-9; test: Induction of apoptosis in human PC9 cells assessed as early apoptotic cells at 2.5 uM after 48 hrs by Annexin V-FITC/propidium iodide staining based flow cytometry (reference value: 1.36%); assay type: functional
# Summary of the method: (§2)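 PC9 cells seeded in 6-well plates (1~2×10^6 cells/mL), incubated overnight, then exposed to 0, 2.5, 5 or 10µM compound for 48h. Harvested cells stained with Annexin-V-FITC/PI for 30 min and analysed by flow cytometry. Three individual experiments; means ± SD.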
# [7] = target: DCN1-like protein 2 (Homo sapiens, UniProt Q6PH85); test: Binding affinity to N-terminal GST tagged recombinant DCN2 (unknown origin) (62 to 259 residues) expressed in Escherichia coli BL21(DE3) assessed as reduction in DCN1-FAM-labelled N-terminal acetylated UBE2M (1 to 21 residues) protein-protein interaction after 30 mins by HTRF assay; summary of the method: as §1
# DCN1-like protein 2, sequence (Q6PH85 whole entry, the tested form may be a part): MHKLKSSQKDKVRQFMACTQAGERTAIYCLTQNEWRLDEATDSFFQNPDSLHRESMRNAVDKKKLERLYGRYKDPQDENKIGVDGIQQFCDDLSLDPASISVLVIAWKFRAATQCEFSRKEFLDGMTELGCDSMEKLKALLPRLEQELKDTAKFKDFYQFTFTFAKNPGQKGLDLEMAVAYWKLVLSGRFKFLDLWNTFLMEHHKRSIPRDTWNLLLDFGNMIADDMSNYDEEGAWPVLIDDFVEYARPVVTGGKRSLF
# [8] = system: KYSE-70 cell line; test: Antiproliferative activity against human KYSE-70 after 72 hrs by MTT assay; assay type: functional, cell-based; settings: KYSE-70, 72 h
# Summary of the method: (§3)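 MTT viability assay: cells seeded at 2~5×10^3 per well, exposed to serial dilutions of compound for 72h, then MTT (5 mg/mL in PBS) added for 4h at 37°C. Formazan dissolved in DMSO and read at 490nm. IC50 reported as mean ± SD of three independent experiments.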
# [9] = system: PC-9; test: Induction of apoptosis in human PC9 cells assessed as late apoptotic cells at 5 uM after 48 hrs by Annexin V-FITC/propidium iodide staining based flow cytometry (reference value: 1.57%); assay type: functional
# [10] = system: PC-9; test: Induction of apoptosis in human PC9 cells assessed as necrotic cells at 5 uM after 48 hrs by Annexin V-FITC/propidium iodide staining based flow cytometry (reference value: 1.34%); assay type: functional; summary of the method: as §2
# [11] = system: NCI-H1975; test: Induction of apoptosis in human NCI-NCI-H1975 cells assessed as viable cells at 2.5 uM after 48 hrs by Annexin V-FITC/propidium iodide staining based flow cytometry (reference value: 96.1%); assay type: functional; settings: NCI-H1975, 48 h, read-out: Activity
# [12] = system: A549; test: Induction of apoptosis in human A549 cells assessed as viable cells at 2.5 uM after 48 hrs by Annexin V-FITC/propidium iodide staining based flow cytometry (reference value: 92.9%); assay type: functional; settings: A549, 48 h, read-out: Activity
# [13] = system: A549; test: Induction of apoptosis in human A549 cells assessed as early apoptotic cells at 5 uM after 48 hrs by Annexin V-FITC/propidium iodide staining based flow cytometry (reference value: 3.63%); assay type: functional
# [14] = system: NCI-H1975; test: Induction of apoptosis in human NCI-NCI-H1975 cells assessed as late apoptotic cells at 10 uM after 48 hrs by Annexin V-FITC/propidium iodide staining based flow cytometry (reference value: 0.46%); assay type: functional
# [15] = system: A549; test: Induction of apoptosis in human A549 cells assessed as early apoptotic cells at 10 uM after 48 hrs by Annexin V-FITC/propidium iodide staining based flow cytometry (reference value: 3.63%); assay type: functional
# [16] = system: A549; test: Inhibition of colony formation in human A549 cells after 7 days by crystal violet staining based microscopic analysis; assay type: functional, cell-based
# Summary of the method: (§4)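 H1975, PC9 and A549 cells seeded at 1×10^3 cells per well and cultured overnight, then given fresh medium with compound at 0, 0.625, 1.25, 2.5, 5 or 10μM for 7 days. Cells fixed, stained with 0.1% crystal violet and imaged by microscopy; dye then dissolved and read on a plate reader. Three experiments; means ± SD.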
# [17] = system: NCI-H1975; test: Induction of apoptosis in human NCI-NCI-H1975 cells assessed as necrotic cells at 10 uM after 48 hrs by Annexin V-FITC/propidium iodide staining based flow cytometry (reference value: 0.94%); assay type: functional
# [18] = system: PC-9; test: Induction of apoptosis in human PC9 cells assessed as necrotic cells at 2.5 uM after 48 hrs by Annexin V-FITC/propidium iodide staining based flow cytometry (reference value: 1.34%); assay type: functional; summary of the method: as §2
# [19] = system: A549; test: Induction of apoptosis in human A549 cells assessed as early apoptotic cells at 2.5 uM after 48 hrs by Annexin V-FITC/propidium iodide staining based flow cytometry (reference value: 3.63%); assay type: functional
# [20] = system: PC-9; test: Effect on NQO1 accumulation in human PC9 cells transfected with DCN1 siRNA3 by densitometric method; assay type: functional, cell-based
# Summary of the method: (§5)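 H1975 or PC9 cells seeded in 6-well plates for 16-24h, transfected with DCN1 siRNA#3 by lipofection, with or without compound, and collected three days later. Western blot for Cullin3, DCN1, NRF2, HO-1 and NQO1, with densitometry normalized to GAPDH. Three individual experiments, means ± SD.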
# [21] = system: GES1; test: Antiproliferative activity against human GES-1 after 72 hrs by MTT assay; assay type: cell-based; settings: ges1, 72 h; summary of the method: as §3
# [22] = system: NCI-H1975; test: Inhibition of colony formation in human […] cells after 7 days by crystal violet staining based microscopic analysis; assay type: functional, cell-based; summary of the method: as §4
# [23] = system: NCI-H1975; test: Effect on NRF2 accumulation in human NCI-H1975 cells transfected with DCN1 siRNA3 by densitometric method; assay type: functional, cell-based; summary of the method: as §5
structure (smiles),measurement,setting,value
C#CCSc1nc(Sc2nccs2)c(C#N)c(-c2ccc(C)cc2)n1,Ki,[1],807 nM
same,viability at 5 µM,[2],52.6%
same,Activity,[3],81.1%
same,Activity,[4],10.2%
same,Activity,[5],4.92%
same,Activity,[6],0.64%
same,Ki,[7],66.2 nM
same,IC50,[8],4.3 µM
same,Activity,[9],22.7%
same,Activity,[10],5.29%
same,viability at 2.5 µM,[11],80%
same,viability at 2.5 µM,[12],82.2%
same,Activity,[13],8.75%
same,Activity,[14],46.9%
same,Activity,[15],2.52%
same,inhibition,[16],Dose-dependent effect
same,Activity,[17],2.74%
same,Activity,[18],19.9%
same,Activity,[19],6.21%
same,Activity,[20],inactive
same,Activity,[21],Non-Toxic
same,inhibition,[22],Dose-dependent effect
same,Activity,[23],inactive
